The source made the active and inactive calls. No cut-off for these calls is given here.
How the values were obtained:
[1] = tested on: Pseudomonas aeruginosa; test: Antibacterial activity against Pseudomonas aeruginosa PAO1 assessed as growth inhibition at 87.5 uM; assay type: functional; conditions: read-out: GI
[2] = tested on: Staphylococcus aureus; test: Antibacterial activity against methicillin-resistant Staphylococcus aureus 01A1095 assessed as growth inhibition at 350 uM after 19 hrs; assay type: functional
In short: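 Strain 01A1095 optical-density viability assay in caMH broth at 1980 CFU/well. Compounds were in DMSO (final 1.75%) and added before the bacteria. Plates were incubated at 37°C until OD620 reached 0.7-0.8, cooled 30 min and read at 620 nm. Vehicle served as the uninhibited-growth control and ciprofloxacin at 500 µg/mL as the kill control in internal control wells.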

[3] = tested on: Pseudomonas aeruginosa; test: Antibacterial activity against Pseudomonas aeruginosa PAO1; assay type: functional, organism-based
[4] = Selectivity ratio of antimicrobial activity for Pseudomonas aeruginosa PAO1 over methicillin-resistant Staphylococcus aureus 01A1095; assay type: functional
[5] = tested on: Pseudomonas aeruginosa; test: Antibacterial activity against Pseudomonas aeruginosa PAO1 assessed as growth inhibition at 175 uM; assay type: functional; conditions: read-out: GI
[6] = tested on: Pseudomonas aeruginosa; test: Antibacterial activity against Pseudomonas aeruginosa PAO1 assessed as growth inhibition at 350 uM; assay type: functional, organism-based

For `COc1cc2c3c(cc4cc(O)c(O)cc4c3c1O)[N+](C)(C)CC2`, the inhibition of growth at 87.5 µM [1] was 59% and the “growth inhibition (GI)” value [2] was “inactive”.
`O=C([O-])C(F)(F)F.Oc1cc2c(cc1O)[C@@H]1c3ccc(O)c(O)c3C[C@H]3Cc4cc(O)c(O)cc4[N+]31CC2` (some centres undefined) gave an IC50 [3] of 9.8 µM, an MIC [3] of 35 µM and a Selectivity ratio [4] of 36. The inhibition of growth at 350 µM ([2]; 01A1095, 19 h, read-out: GI) was 55%.
For `COc1cc2c3c(c1O)-c1cc(O)c(O)cc1CC3[N+](C)(C)CC2` (racemic), the inhibition of growth at 175 µM [5] was 59% and the “growth inhibition (GI)” value [2] was “inactive”.
With `COc1cc2c(cc1O)C(Cc1ccc(O)c(O)c1)[N+](C)(C)CC2` (racemic) the “growth inhibition (GI)” value [6] was “inactive” and the “growth inhibition (GI)” value [2] was “inactive”.
In the case of `COc1cc2c(cc1O)C(Cc1ccc(O)cc1)[N+](C)(C)CC2` (racemic), the “growth inhibition (GI)” value [6] is reported as “inactive” and the “growth inhibition (GI)” value [2] is reported as “inactive”.
With `C[N+]1(C)CCc2cc(O)c(O)cc2C1Cc1ccc(O)c(O)c1` (racemic) the “growth inhibition (GI)” value [6] was “inactive” and the “growth inhibition (GI)” value [2] was “inactive”.

From ChEMBL document CHEMBL1921732, “Alkaloids from the Chinese vine Gnetum montanum” (J Nat Prod, 2011)
